Measurements as given in ChEMBL document CHEMBL5653618 (ACS Med Chem Lett, 2010).
pIC50: −log10 of the molar value. The source made the active and inactive calls. No cut-off for these calls is given here.

What was measured:
[1] = Inhibition of Akt phosphorylation at S473 residue (unknown origin) by cell based analysis; conditions: Homo sapiens
[2] = target: Phosphatidylinositol 4,5-bisphosphate 3-kinase catalytic subunit alpha isoform (Homo sapiens, UniProt P42336); test: Inhibition of PI3Kalpha (unknown origin) using PIP2 as substrate preincubated for 15 mins followed by substrate addition and measured after 1 hr in presence of ATP by HTRF assay
[3] = Aqueous solubility of compound; assay type: physicochemical; conditions: buffer
BT-474 [4] = test: Antitumor activity against human BT-474 cells xenografted in mouse assessed as decrease in pAKT level at 300 microg/kg, po measured after 4 hrs; assay type: functional; design: scale not given: the % may be the effect or the level left; conditions: dose 300 µg/kg
Procedure, shortened: (§1)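 Mice bearing BT474 human tumour xenografts got one oral dose of 300 μg/kg. Tumour pAKT was read as the pAKT/total AKT ratio and compared with control. Sampling ran over a 24 h time course.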

[5] = Half life in rat at 0.4 mg/kg, iv by HPLC/MS/MS analysis; assay type: ADME, organism-based; conditions: in vivo
BT-474 [6] = test: Antitumor activity against human BT-474 cells xenografted in mouse assessed as decrease in pAKT level at 300 microg/kg, po measured after 1 hr; assay type: functional; design: scale not given: the % may be the effect or the level left; conditions: dose 300 µg/kg; procedure, shortened: as §1
BT-474 [7] = test: Antitumor activity against human BT-474 cells xenografted in mouse assessed as decrease in pAKT level at 300 microg/kg, po measured after 10 hrs; assay type: functional; design: scale not given: the % may be the effect or the level left; conditions: dose 300 µg/kg; procedure, shortened: as §1
BT-474 [8] = test: Induction of cell cycle arrest in human BT-474 cells assessed as accumulation in G1 phase; assay type: functional, cell-based
Homo sapiens [9] = species: Homo sapiens; test: Inhibition of Akt phosphorylation at T308 residue (unknown origin) by cell based analysis
[10] = Volume of distribution at steady state in dog at 0.1 mg/kg, iv by HPLC/MS/MS analysis; assay type: ADME, organism-based, Canis lupus familiaris; conditions: in vivo, read-out: Vdss
BT-474 [11] = test: Antitumor activity against human BT-474 cells xenografted in mouse assessed as decrease in pAKT level at 300 microg/kg, po measured after 2 hrs; assay type: functional; design: scale not given: the % may be the effect or the level left; conditions: dose 300 µg/kg; procedure, shortened: as §1
[12] = Dose normalized AUC in dog at 0.5 mg/kg, po by HPLC/MS/MS analysis; assay type: ADME, organism-based, Canis lupus familiaris; conditions: in vivo
[13] = Clearance in monkey at 0.1 mg/kg, iv by HPLC/MS/MS analysis; assay type: ADME, organism-based, Macaca mulatta; conditions: rhesus monkey, in vivo
BT-474 [14] = test: Antitumor activity against human BT-474 cells xenografted in po dosed mouse assessed as tumor growth inhibition administered 5 times a week for 3 weeks; assay type: functional, organism-based; conditions: dose 0.3-3 mg/kg
[15] = Clearance in dog at 0.1 mg/kg, iv by HPLC/MS/MS analysis; assay type: ADME, organism-based, Canis lupus familiaris; conditions: in vivo
Homo sapiens [16] = species: Homo sapiens; test: Inhibition of p70S6K (unknown origin)
Cytochrome P450 2C9 = Cytochrome P450 2C9 (Homo sapiens, UniProt P11712); test: Inhibition of CYP2C9 (unknown origin)
[17] = Dose normalized AUC in rat at 2.1 mg/kg, po measured upto 24 hrs by HPLC/MS/MS analysis; assay type: ADME, organism-based; conditions: in vivo
[18] = Toxicity in mouse xenografted with human BT-474 cells assessed as tolerability at 3 mg/kg, po administered 5 times a week for 3 weeks; assay type: organism-based; conditions: in vivo, 504 h
[19] = Half life in mouse at 0.6 mg/kg, iv by HPLC/MS/MS analysis; assay type: ADME, organism-based; conditions: in vivo
T47D [20] = test: Antiproliferative activity against human T47D cells assessed as inhibition of cell growth measured after 72 hrs by CellTiter-Glo assay; assay type: functional, cell-based
Cytochrome P450 2C19 = Cytochrome P450 2C19 (Homo sapiens, UniProt P33261); test: Inhibition of CYP2C19 (unknown origin)
[21] = Half life in monkey at 0.1 mg/kg, iv by HPLC/MS/MS analysis; assay type: ADME, organism-based, Macaca mulatta; conditions: rhesus monkey, in vivo
[22] = Oral bioavailability in dog at 0.5 mg/kg by HPLC/MS/MS analysis; assay type: ADME, organism-based, Canis lupus familiaris; conditions: in vivo
Cytochrome P450 2D6 = Cytochrome P450 2D6 (Homo sapiens, UniProt P10635); test: Inhibition of CYP2D6 (unknown origin)
Cytochrome P450 1A2 = target: T1, Cytochrome P450 1A2 (Homo sapiens, UniProt P05177); test: Inhibition of CYP1A2 (unknown origin)
T1 sequence (P05177 whole entry): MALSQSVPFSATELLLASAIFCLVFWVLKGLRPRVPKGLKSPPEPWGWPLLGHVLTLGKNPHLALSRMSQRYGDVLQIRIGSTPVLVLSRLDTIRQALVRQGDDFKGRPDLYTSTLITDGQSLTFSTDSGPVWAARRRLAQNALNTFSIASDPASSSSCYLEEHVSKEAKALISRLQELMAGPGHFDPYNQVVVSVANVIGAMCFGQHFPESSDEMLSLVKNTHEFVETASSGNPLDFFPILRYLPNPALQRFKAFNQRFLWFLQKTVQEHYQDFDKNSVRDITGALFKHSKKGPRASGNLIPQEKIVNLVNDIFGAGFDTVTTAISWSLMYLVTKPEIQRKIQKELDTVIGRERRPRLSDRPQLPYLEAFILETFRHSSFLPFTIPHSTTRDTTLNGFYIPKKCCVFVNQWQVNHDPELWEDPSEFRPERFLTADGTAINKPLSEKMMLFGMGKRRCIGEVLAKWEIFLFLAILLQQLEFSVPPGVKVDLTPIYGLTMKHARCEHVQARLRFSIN

BT-474 [23] = test: Antiproliferative activity against human BT-474 cells assessed as inhibition of cell growth measured after 72 hrs by CellTiter-Glo assay; assay type: functional, cell-based; conditions: BT-474, 72 h
[24] = Volume of distribution at steady state in mouse at 0.6 mg/kg, iv by HPLC/MS/MS analysis; assay type: ADME, organism-based; conditions: in vivo, read-out: Vdss
[25] = Volume of distribution at steady state in monkey at 0.1 mg/kg, iv by HPLC/MS/MS analysis; assay type: ADME, organism-based, Macaca mulatta; conditions: rhesus monkey, in vivo, read-out: Vdss
[26] = Oral bioavailability in mouse at 2.6 mg/kg by HPLC/MS/MS analysis; assay type: ADME, organism-based; conditions: in vivo
[27] = Oral bioavailability in rat at 2.1 mg/kg by HPLC/MS/MS analysis; assay type: ADME, organism-based; conditions: in vivo
[28] = Volume of distribution at steady state in rat at 0.4 mg/kg, iv by HPLC/MS/MS analysis; assay type: ADME, organism-based; conditions: in vivo, read-out: Vdss
[29] = Dose normalized AUC in monkey at 0.6 mg/kg, po by HPLC/MS/MS analysis; assay type: ADME, organism-based, Macaca mulatta; conditions: rhesus monkey, in vivo
[30] = Oral bioavailability in monkey at 0.6 mg/kg by HPLC/MS/MS analysis; assay type: ADME, organism-based, Macaca mulatta; conditions: rhesus monkey, in vivo
[31] = Clearance in mouse at 0.6 mg/kg, iv by HPLC/MS/MS analysis; assay type: ADME, organism-based; conditions: in vivo
T47D [32] = test: Induction of cell cycle arrest in human T47D cells assessed as accumulation in G1 phase; assay type: functional, cell-based
[33] = Dose normalized AUC in mouse at 2.6 mg/kg, po by HPLC/MS/MS analysis; assay type: ADME, organism-based; conditions: in vivo
Cytochrome P450 3A4 = Cytochrome P450 3A4 (Homo sapiens, UniProt P08684); test: Inhibition of CYP3A4 (unknown origin)
[34] = Clearance in rat at 0.4 mg/kg, iv by HPLC/MS/MS analysis; assay type: ADME, organism-based; conditions: in vivo
[35] = target: DNA-dependent protein kinase catalytic subunit (Homo sapiens, UniProt P78527); test: Inhibition of DNA-PK (unknown origin)
BT-474 [36] = test: Antitumor activity against human BT-474 cells xenografted in mouse assessed as decrease in pAKT level at 300 microg/kg, po measured after 6 hrs; assay type: functional; design: scale not given: the % may be the effect or the level left; conditions: dose 300 µg/kg; procedure, shortened: as §1
[37] = Half life in dog at 0.1 mg/kg, iv by HPLC/MS/MS analysis; assay type: ADME, organism-based, Canis lupus familiaris; conditions: in vivo
[38] = Inhibition of Akt phosphorylation at S473 residue in human T47D cells by cell based assay
Procedure, shortened: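 Cellular mechanistic assay in T47D and BT474 cancer cells measuring loss of intracellular AKT phosphorylation at S473.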

Sequence of Phosphatidylinositol 4,5-bisphosphate 3-kinase catalytic subunit alpha isoform (P42336 whole entry, canonical isoform): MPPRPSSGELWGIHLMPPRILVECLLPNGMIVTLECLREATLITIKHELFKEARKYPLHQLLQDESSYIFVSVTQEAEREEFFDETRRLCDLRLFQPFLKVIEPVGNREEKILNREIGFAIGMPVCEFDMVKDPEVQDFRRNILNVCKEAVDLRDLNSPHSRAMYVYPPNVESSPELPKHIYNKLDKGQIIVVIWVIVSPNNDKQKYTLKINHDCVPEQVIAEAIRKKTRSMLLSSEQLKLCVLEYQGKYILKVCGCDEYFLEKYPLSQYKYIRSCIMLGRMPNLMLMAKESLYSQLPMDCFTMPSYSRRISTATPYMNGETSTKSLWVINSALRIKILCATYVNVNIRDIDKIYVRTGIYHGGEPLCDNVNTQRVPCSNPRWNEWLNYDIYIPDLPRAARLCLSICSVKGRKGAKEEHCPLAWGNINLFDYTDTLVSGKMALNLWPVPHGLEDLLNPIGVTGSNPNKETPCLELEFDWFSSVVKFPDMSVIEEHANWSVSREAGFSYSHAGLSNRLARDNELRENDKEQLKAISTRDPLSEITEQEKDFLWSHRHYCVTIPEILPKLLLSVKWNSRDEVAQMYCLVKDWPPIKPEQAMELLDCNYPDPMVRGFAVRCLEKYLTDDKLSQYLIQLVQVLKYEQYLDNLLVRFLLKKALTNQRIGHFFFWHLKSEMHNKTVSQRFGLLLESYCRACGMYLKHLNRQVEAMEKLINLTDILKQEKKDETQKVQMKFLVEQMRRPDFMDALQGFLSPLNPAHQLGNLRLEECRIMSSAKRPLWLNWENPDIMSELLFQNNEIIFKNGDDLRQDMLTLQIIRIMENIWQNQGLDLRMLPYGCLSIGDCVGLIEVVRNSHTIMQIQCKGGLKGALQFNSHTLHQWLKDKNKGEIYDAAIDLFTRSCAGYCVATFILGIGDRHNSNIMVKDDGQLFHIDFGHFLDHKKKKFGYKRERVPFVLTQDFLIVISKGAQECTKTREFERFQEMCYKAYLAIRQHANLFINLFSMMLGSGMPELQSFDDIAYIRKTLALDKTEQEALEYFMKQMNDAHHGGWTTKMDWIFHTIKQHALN
Sequence of Cytochrome P450 2D6 (P10635 whole entry): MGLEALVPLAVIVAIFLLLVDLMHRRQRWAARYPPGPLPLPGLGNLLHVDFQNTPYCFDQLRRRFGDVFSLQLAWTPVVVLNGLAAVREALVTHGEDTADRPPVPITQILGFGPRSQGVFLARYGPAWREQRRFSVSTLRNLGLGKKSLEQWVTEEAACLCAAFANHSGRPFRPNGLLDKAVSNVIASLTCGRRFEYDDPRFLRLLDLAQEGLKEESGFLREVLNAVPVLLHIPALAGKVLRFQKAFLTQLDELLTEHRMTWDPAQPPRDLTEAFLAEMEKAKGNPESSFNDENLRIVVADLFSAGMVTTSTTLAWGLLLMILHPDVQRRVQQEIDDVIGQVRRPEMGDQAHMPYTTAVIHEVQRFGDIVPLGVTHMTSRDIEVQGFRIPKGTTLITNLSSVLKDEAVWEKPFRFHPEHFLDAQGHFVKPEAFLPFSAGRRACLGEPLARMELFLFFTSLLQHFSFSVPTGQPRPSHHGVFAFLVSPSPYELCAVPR
Sequence of Cytochrome P450 2C19 (P33261 whole entry): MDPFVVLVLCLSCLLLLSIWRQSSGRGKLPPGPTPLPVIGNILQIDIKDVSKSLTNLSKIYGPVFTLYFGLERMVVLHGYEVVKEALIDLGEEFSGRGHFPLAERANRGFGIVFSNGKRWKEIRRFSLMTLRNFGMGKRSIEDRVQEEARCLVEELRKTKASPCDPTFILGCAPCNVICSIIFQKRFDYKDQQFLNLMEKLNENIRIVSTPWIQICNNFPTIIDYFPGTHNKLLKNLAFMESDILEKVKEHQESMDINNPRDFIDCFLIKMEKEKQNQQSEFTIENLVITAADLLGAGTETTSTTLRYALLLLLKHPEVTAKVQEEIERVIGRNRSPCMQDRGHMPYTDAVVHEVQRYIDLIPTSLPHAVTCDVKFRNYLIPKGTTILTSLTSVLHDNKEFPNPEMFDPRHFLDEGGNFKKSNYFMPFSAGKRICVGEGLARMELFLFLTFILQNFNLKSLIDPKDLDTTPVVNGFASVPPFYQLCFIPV
Sequence of Cytochrome P450 2C9 (P11712 whole entry): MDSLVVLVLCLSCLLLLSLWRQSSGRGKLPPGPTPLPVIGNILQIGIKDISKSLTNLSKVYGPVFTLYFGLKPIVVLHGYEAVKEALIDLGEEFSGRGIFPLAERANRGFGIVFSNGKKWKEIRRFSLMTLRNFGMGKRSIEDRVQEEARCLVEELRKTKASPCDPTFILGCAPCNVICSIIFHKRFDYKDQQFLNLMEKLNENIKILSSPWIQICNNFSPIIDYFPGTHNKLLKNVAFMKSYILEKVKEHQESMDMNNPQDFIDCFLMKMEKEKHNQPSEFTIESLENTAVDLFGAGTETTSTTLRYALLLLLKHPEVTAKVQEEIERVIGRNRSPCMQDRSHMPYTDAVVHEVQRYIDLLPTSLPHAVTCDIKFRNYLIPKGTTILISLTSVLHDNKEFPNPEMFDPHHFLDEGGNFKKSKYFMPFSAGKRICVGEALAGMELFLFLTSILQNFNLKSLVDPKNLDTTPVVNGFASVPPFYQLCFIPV
Sequence of Cytochrome P450 3A4 (P08684 whole entry): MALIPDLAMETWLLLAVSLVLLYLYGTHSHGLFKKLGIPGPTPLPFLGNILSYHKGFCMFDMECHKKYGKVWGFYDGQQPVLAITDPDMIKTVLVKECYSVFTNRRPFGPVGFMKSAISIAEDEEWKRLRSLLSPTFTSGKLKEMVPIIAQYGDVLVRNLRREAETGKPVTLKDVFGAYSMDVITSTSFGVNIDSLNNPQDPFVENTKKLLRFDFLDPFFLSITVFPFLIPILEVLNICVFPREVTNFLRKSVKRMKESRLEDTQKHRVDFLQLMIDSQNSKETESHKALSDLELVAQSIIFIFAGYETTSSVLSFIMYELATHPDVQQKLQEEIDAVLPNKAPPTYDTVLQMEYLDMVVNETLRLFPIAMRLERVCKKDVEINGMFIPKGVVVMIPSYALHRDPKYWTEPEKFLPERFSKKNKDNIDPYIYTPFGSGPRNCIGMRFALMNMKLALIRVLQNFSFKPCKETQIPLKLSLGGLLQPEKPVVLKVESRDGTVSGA

c1cncc(-c2ccc3nccc(-c4ccncc4)c3c2)c1
pIC50 [1]: < 4.53 | pIC50 [2]: 6.59

O=C1NC(=O)/C(=C/c2ccc3nccc(-c4ccncc4)c3c2)S1 [GSK-1059615]
pIC50 [1]: 7.40 | pIC50 [2]: 8.70

c1ccc(-c2ccc3nccc(-c4ccncc4)c3c2)cc1
pIC50 [1]: 5.09 | pIC50 [2]: 5.74

c1cc(-c2ccnc3ccc(-c4ccc5[nH]ncc5c4)cc23)ccn1
pIC50 [1]: 5.57 | pIC50 [2]: 7.14

c1cc(-c2ccnc3ccc(-c4cnc5[nH]ncc5c4)cc23)ccn1
pIC50 [1]: 7.12 | pIC50 [2]: 8.15 | solubility [3]: Insoluble

COc1ncc(-c2ccc3nccc(-c4ccnnc4)c3c2)cc1NS(=O)(=O)c1ccc(F)cc1F [OMIPALISIB]
Activity (BT-474 [4]): 79% | half-life [5]: 6.2 h | Activity (BT-474 [6]): 98% | Activity (BT-474 [7]): 46% | Activity (BT-474 [8]): Active | inhibition (Homo sapiens [9]): Active | Vd [10]: 0.7 L/kg | Activity (BT-474 [11]): 93% | AUC/dose [12]: 2400 ng·h/mL/mg/kg | clearance [13]: 3.6 mL/min/kg | Activity (BT-474 [14]): Dose-Dependent Effect | clearance [15]: 5.8 mL/min/kg | inhibition (Homo sapiens [16]): Active | pIC50 (Cytochrome P450 2C9): < 4.60 | AUC/dose [17]: 6100 ng·h/mL/mg/kg | Activity [18]: Non-Toxic | half-life [19]: 2.1 h | pIC50 (T47D [20]): 8.52 | pIC50 (Cytochrome P450 2C19): < 4.60 | half-life [21]: 3.5 h | bioavailability [22]: 80% | pIC50 (Cytochrome P450 2D6): < 4.60 | pIC50 (Cytochrome P450 1A2): < 4.60 | pIC50 (BT-474 [23]): 8.62 | Vd [24]: 1 L/kg | Vd [25]: 0.8 L/kg | bioavailability [26]: 100% | bioavailability [27]: 81% | Vd [28]: 1.1 L/kg | AUC/dose [29]: 2300 ng·h/mL/mg/kg | bioavailability [30]: 49% | clearance [31]: 10 mL/min/kg | Activity (T47D [32]): Active | AUC/dose [33]: 1100 ng·h/mL/mg/kg | pIC50 (Cytochrome P450 3A4): < 4.60 | clearance [34]: 2.3 mL/min/kg | pIC50 [35]: 9.55 | Activity (BT-474 [36]): 47% | half-life [37]: 1.3 h | pIC50 [38]: 9.39

O=S(=O)(Nc1cncc(-c2ccc3nccc(-c4ccncc4)c3c2)c1)c1ccc(F)cc1F
pIC50 [1]: 8.15 | pIC50 [2]: 10.00 | AUC/dose [17]: 1100 ng·h/mL/mg/kg

O=S(=O)(Nc1ccc(F)cc1F)c1cncc(-c2ccc3nccc(-c4ccncc4)c3c2)c1
pIC50 [1]: 7.35 | pIC50 [2]: 9.00 | AUC/dose [17]: 920 ng·h/mL/mg/kg

Nc1ncc(-c2ccc3nccc(-c4ccncc4)c3c2)cc1S(=O)(=O)Nc1ccc(F)cc1F
pIC50 [1]: 7.20 | pIC50 [2]: 9.00 | AUC/dose [17]: 250 ng·h/mL/mg/kg

Nc1ncc(-c2ccc3nccc(-c4ccncc4)c3c2)cc1S(N)(=O)=O
pIC50 [1]: 7.31 | pIC50 [2]: 8.00 | solubility [3]: Soluble
